What was measured:
Assay type in all cases: functional
MOLT-4 = assay: Growth inhibition of human MOLT4 cells assessed as growth percentage at 10 uM incubated for 48 hrs by sulforhodamine B assay relative to control; conditions: MOLT-4, 48 h, read-out: Activity
Procedure, shortened: (§1)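 NCI-60 one-dose screen. Cells in RPMI 1640 with 5% FBS and 2 mM L-glutamine, seeded at 5,000–40,000 cells/well according to doubling time, and preincubated overnight at 37 °C, 5% CO2. A time-zero plate was TCA-fixed at drug addition. Compound from DMSO stock, final 10 µM, 48 h; DMSO vehicle controls. Fixation with TCA, 10% final (16% for suspension cells). SRB stain, Tris solubilization, A515. Result given as % growth versus untreated cells.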

MDA-MB-468 = assay: Growth inhibition of human MDA-MB-468 cells assessed as growth percentage at 10 uM incubated for 48 hrs by sulforhodamine B assay relative to control; conditions: MDA-MB-468, 48 h, read-out: Activity; procedure, shortened: as §1
UO-31 = assay: Growth inhibition of human UO31 cells assessed as growth percentage at 10 uM incubated for 48 hrs by sulforhodamine B assay relative to control; conditions: UO-31, 48 h, read-out: Activity
Procedure, shortened: (§2)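 NCI-60 single-dose screen. Cells were grown in RPMI 1640 with 5% FBS and 2 mM L-glutamine and plated at 5,000–40,000 cells/well. After an overnight preincubation at 37 °C in 5% CO2, compound was added at a final 10 µM from a DMSO stock, with DMSO/PBS controls. After 48 h, cells were TCA-fixed and stained with 0.4% SRB, and absorbance was read at 515 nm. Growth is given as a percentage of untreated control.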

HOP-62 = assay: Growth inhibition of human HOP62 cells assessed as growth percentage at 10 uM incubated for 48 hrs by sulforhodamine B assay relative to control; conditions: HOP-62, 48 h, read-out: Activity; procedure, shortened: as §1
MDA-MB-435 = assay: Growth inhibition of human MDA-MB-435 cells assessed as growth percentage at 10 uM incubated for 48 hrs by sulforhodamine B assay relative to control; conditions: MDA-MB-435, 48 h, read-out: Activity; procedure, shortened: as §1
PC-3 = assay: Growth inhibition of human PC3 cells assessed as growth percentage at 10 uM incubated for 48 hrs by sulforhodamine B assay relative to control; conditions: PC-3, 48 h, read-out: Activity; procedure, shortened: as §2
SNB-19 = assay: Growth inhibition of human SNB19 cells assessed as growth percentage at 10 uM incubated for 48 hrs by sulforhodamine B assay relative to control; conditions: SNB-19, 48 h, read-out: Activity; procedure, shortened: as §2
IGROV-1 = assay: Growth inhibition of human IGROV1 cells assessed as growth percentage at 10 uM incubated for 48 hrs by sulforhodamine B assay relative to control; conditions: IGROV-1, 48 h, read-out: Activity; procedure, shortened: as §1
NCI-H226 = assay: Growth inhibition of human NCI-H226 cells assessed as growth percentage at 10 uM incubated for 48 hrs by sulforhodamine B assay relative to control; conditions: NCI-H226, 48 h, read-out: Activity; procedure, shortened: as §1
M14 = assay: Growth inhibition of human M14 cells assessed as growth percentage at 10 uM incubated for 48 hrs by sulforhodamine B assay relative to control; conditions: M14, 48 h, read-out: Activity; procedure, shortened: as §1
MCF7 = assay: Growth inhibition of human MCF7 cells assessed as growth percentage at 10 uM incubated for 48 hrs by sulforhodamine B assay relative to control; conditions: MCF7, 48 h, read-out: Activity; procedure, shortened: as §1
BT-549 = assay: Growth inhibition of human BT549 cells assessed as growth percentage at 10 uM incubated for 48 hrs by sulforhodamine B assay relative to control; conditions: BT-549, 48 h, read-out: Activity
Procedure, shortened: (§3)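 NCI-60 one-dose screen: cells in RPMI 1640 with 5% FBS and 2 mM L-glutamine, plated at 5,000–40,000 cells/well and preincubated 24 h at 37 °C, 5% CO2. Compound is added from a DMSO stock to a final 10 µM and incubated 48 h. Cells are TCA-fixed and stained with sulforhodamine B, read at 515 nm. Output is % growth versus untreated control, with a time-zero plate.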

TK-10 = assay: Growth inhibition of human TK10 cells assessed as growth percentage at 10 uM incubated for 48 hrs by sulforhodamine B assay relative to control; conditions: TK-10, 48 h, read-out: Activity; procedure, shortened: as §2
T47D = assay: Growth inhibition of human T47D cells assessed as growth percentage at 10 uM incubated for 48 hrs by sulforhodamine B assay relative to control; conditions: read-out: Activity; procedure, shortened: as §2
SNB-75 = assay: Growth inhibition of human SNB75 cells assessed as growth percentage at 10 uM incubated for 48 hrs by sulforhodamine B assay relative to control; conditions: SNB-75, 48 h, read-out: Activity; procedure, shortened: as §2
RPMI-8226 = assay: Growth inhibition of human RPMI8226 cells assessed as growth percentage at 10 uM incubated for 48 hrs by sulforhodamine B assay relative to control; conditions: RPMI-8226, 48 h, read-out: Activity; procedure, shortened: as §2
CCRF-CEM = assay: Growth inhibition of human CCRF-CEM cells assessed as growth percentage at 10 uM incubated for 48 hrs by sulforhodamine B assay relative to control; conditions: read-out: Activity; procedure, shortened: as §3
SF-539 = assay: Growth inhibition of human SF539 cells assessed as growth percentage at 10 uM incubated for 48 hrs by sulforhodamine B assay relative to control; conditions: SF-539, 48 h, read-out: Activity; procedure, shortened: as §2
SR = assay: Growth inhibition of human SR cells assessed as growth percentage at 10 uM incubated for 48 hrs by sulforhodamine B assay relative to control; conditions: read-out: Activity; procedure, shortened: as §2
ACHN = assay: Growth inhibition of human ACHN cells assessed as growth percentage at 10 uM incubated for 48 hrs by sulforhodamine B assay relative to control; conditions: read-out: Activity; procedure, shortened: as §3
NCI-H460 = assay: Growth inhibition of human NCI-H460 cells assessed as growth percentage at 10 uM incubated for 48 hrs by sulforhodamine B assay relative to control; conditions: NCI-H460, 48 h, read-out: Activity; procedure, shortened: as §1
Hs-578T = assay: Growth inhibition of human Hs 578T cells assessed as growth percentage at 10 uM incubated for 48 hrs by sulforhodamine B assay relative to control; conditions: read-out: Activity; procedure, shortened: as §1
NCI-H522 = assay: Growth inhibition of human NCI-H522 cells assessed as growth percentage at 10 uM incubated for 48 hrs by sulforhodamine B assay relative to control; conditions: NCI-H522, 48 h, read-out: Activity; procedure, shortened: as §1
EKVX = assay: Growth inhibition of human EKVX cells assessed as growth percentage at 10 uM incubated for 48 hrs by sulforhodamine B assay relative to control; conditions: read-out: Activity; procedure, shortened: as §3
786-0 = assay: Growth inhibition of human 786-0 cells assessed as growth percentage at 10 uM incubated for 48 hrs by sulforhodamine B assay relative to control; conditions: 786-0, 48 h, read-out: Activity; procedure, shortened: as §3
NCI-H322M = assay: Growth inhibition of human NCI-H322M cells assessed as growth percentage at 10 uM incubated for 48 hrs by sulforhodamine B assay relative to control; conditions: read-out: Activity; procedure, shortened: as §1
SK-OV-3 = assay: Growth inhibition of human SKOV3 cells assessed as growth percentage at 10 uM incubated for 48 hrs by sulforhodamine B assay relative to control; conditions: SK-OV-3, 48 h, read-out: Activity; procedure, shortened: as §2

Structure (SMILES)	growth at 10 µM (MOLT-4) [%]	growth at 10 µM (MDA-MB-468) [%]	growth at 10 µM (UO-31) [%]	growth at 10 µM (HOP-62) [%]	growth at 10 µM (MDA-MB-435) [%]	growth at 10 µM (PC-3) [%]	growth at 10 µM (SNB-19) [%]	growth at 10 µM (IGROV-1) [%]	growth at 10 µM (NCI-H226) [%]	growth at 10 µM (M14) [%]	growth at 10 µM (MCF7) [%]	growth at 10 µM (BT-549) [%]	growth at 10 µM (TK-10) [%]	growth at 10 µM (T47D) [%]	growth at 10 µM (SNB-75) [%]	growth at 10 µM (RPMI-8226) [%]	growth at 10 µM (CCRF-CEM) [%]	growth at 10 µM (SF-539) [%]	growth at 10 µM (SR) [%]	growth at 10 µM (ACHN) [%]	also measured
CC(=O)C1=C(C)Nc2nc3ccccc3n2C1c1ccc2c(c1)OCO2 (racemic)	102	109	89.3	94.7	93.1	92.8	99.6	106	103	105	96.4	102	104	86.3	88.2	96.4	94.8	99.7	73.8	110	growth at 10 µM (NCI-H460): 112%; growth at 10 µM (Hs-578T): 99.8%; growth at 10 µM (NCI-H522): 73%; growth at 10 µM (EKVX): 110%; growth at 10 µM (786-0): 100%; growth at 10 µM (NCI-H322M): 98.1%; growth at 10 µM (SK-OV-3): 106%
CC1=C(C(=O)c2ccccc2)C(c2ccc3c(c2)OCO3)NC(=O)N1 (racemic)	103	109	80.6	99.2	90.1	103	101	90.6	97.4	99.8	97.5	95.6	99	91.2	91.4	100	98.5	99.7	101	108	growth at 10 µM (NCI-H460): 114%; growth at 10 µM (Hs-578T): 102%; growth at 10 µM (NCI-H522): 90.3%; growth at 10 µM (EKVX): 95.1%; growth at 10 µM (786-0): 99.5%; growth at 10 µM (NCI-H322M): 99.5%; growth at 10 µM (SK-OV-3): 109%
CC1=C(C(=O)OC(C)C)C(c2ccc3c(c2)OCO3)NC(=O)N1 (racemic)	108	104	84.9	117	110	101	93.6	101	101	104	96.5	93.7	98.8	101	105	101	113	100	108	103	growth at 10 µM (NCI-H460): 110%; growth at 10 µM (Hs-578T): 102%; growth at 10 µM (NCI-H522): 91.1%; growth at 10 µM (EKVX): 96.1%; growth at 10 µM (786-0): 102%; growth at 10 µM (NCI-H322M): 113%; growth at 10 µM (SK-OV-3): 105%
